Measured values: ChEMBL document CHEMBL1146075, “Synthesis and anti-BVDV activity of acridones as new potential antiviral agents” (J Med Chem, 2006)
≈ marks a conversion by molar mass, not a printed value. Calls of active or inactive are those of the source. No cut-off for these calls is given here.

How the values were obtained:
Human respirovirus 3 = assay: Antiviral activity against parainfluenza3 virus in vero cells; type: functional, organism-based
[1] = test system: Human immunodeficiency virus 1; assay: Antiviral activity against HIV1 3B in MT4 cells; type: functional, organism-based
[2] = test system: Respiratory syncytial virus; assay: Antiviral activity against respiratory syncytial virus […] in HeLa cells; type: functional, organism-based
Human alphaherpesvirus 2 = assay: Antiviral activity against HSV2 G in E6SM cells; type: functional, organism-based
[3] = test system: Bovine viral diarrhea virus 1; assay: Antiviral activity against BVDV NADL in MDBK cells; type: functional, organism-based; settings: Bovine viral diarrhea virus isolates and strains
How it was run: (§1)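 MDBK cells seeded 20 × 10^3/well in MEM with 5% heat-inactivated FCS, confluent after 24 h; serial 3-fold compound dilutions added, then virus at MOI 0.5 (line 2: NADL F224S mutant). 5 days at 37 °C, then ethanol fixation and Giemsa staining. CPE scored microscopically 0–10 per well. EC50 by logarithmic interpolation; mean ± SD of at least three experiments.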

Human betaherpesvirus 5 [4] = assay: Antiviral activity against HCMV AD169 in human embryonic lung cells; type: functional, organism-based
Vaccinia virus = assay: Antiviral activity against vaccinia virus in E6SM cells; type: functional, organism-based; settings: Orthopoxvirus vaccinia
Human betaherpesvirus 5 [5] = assay: Antiviral activity against HCMV Davis in human embryonic lung cells; type: functional, organism-based
Punta Toro virus = assay: Antiviral activity against Punta Toro virus in vero cells; type: functional, organism-based
Coxsackievirus B4 = assay: Antiviral activity against coxsackie virus B4 in vero cells; type: functional, organism-based
Sindbis virus = assay: Antiviral activity against sindbis virus in vero cells; type: functional, organism-based
MDBK441 [6] = assay: Selectivity index (CC50/EC50) for inhibition of BVDV NADL in MDBK cells; type: functional
How it was run: (§2)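 SI = CC50/EC50. EC50 comes from a 5-day Giemsa-stained CPE assay in MDBK cells at MOI 0.5; CC50 from a 3-day MTS/PMS proliferation assay. Means of at least three experiments. Line 10 uses the NADL F224S mutant.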

Human alphaherpesvirus 1 = assay: Antiviral activity against HSV1 KOS in E6SM cells; type: functional, organism-based
[7] = test system: Human immunodeficiency virus 2; assay: Antiviral activity against HIV2 ROD in MT4 cells; type: functional, organism-based
[8] = test system: Vesicular stomatitis virus; assay: Antiviral activity against vesicular stomatitis virus in E6SM cells; type: functional, organism-based
[9] = test system: Mammalian orthoreovirus 1; assay: Antiviral activity against Reovirus1 in vero cells; type: functional, organism-based
MDBK441 [10] = assay: Cytotoxicity against MDBK cells; type: functional; settings: Bos taurus
How it was run: (§3)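 Cells seeded the day before, then given serial compound dilutions and left to proliferate 3 days at 37 °C. MDBK: 10^4/well in MEM-FCS. Huh 5-2: 5 × 10^3/well in complete DMEM. Cell number read by MTS/PMS. CC50 is the concentration inhibiting cell growth by 50%.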

Huh-5-2 = assay: Cytotoxicity against human hepatoma Huh5-2 cells; type: functional; how it was run: as §3
MDBK441 [11] = assay: Selectivity index (CC50/EC50) for inhibition of VP32947-resistant BVDV in MDBK cells; type: functional; how it was run: as §2
MDBK441 [12] = assay: Inhibition of BVDV NADL RNA production in MDBK cells; type: functional, cell-based; settings: Bos taurus
How it was run: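 Viral RNA came from supernatant, total cellular RNA by kit. One-step TaqMan RT-qPCR: UNG 50 °C 2 min; RT 60 °C 30 min; 95 °C 5 min; 40 cycles of 94 °C 20 s and 62 °C 1 min. Three replicate reactions per sample.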

[13] = test system: Bovine viral diarrhea virus 1; assay: Antiviral activity against VP32947-resistant BVDV in MDBK cells; type: functional, organism-based; settings: Bovine viral diarrhea virus isolates and strains; how it was run: as §1
MDBK441 [14] = assay: Inhibition of BVDV NADL production in MDBK cells; type: functional, cell-based; settings: Bos taurus
How it was run: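 Supernatants were titrated on MDBK cells seeded at 5 × 10^3/well (10–15% confluent). Cells were infected 24 h later with 10-fold serial dilutions and, after 4 days, ethanol-fixed and Giemsa-stained. CPE was read microscopically; titre by Reed–Muench, as CCID50/mL.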

SMILES	Activity (Human respirovirus 3)	Activity [1]	Activity [2]	Activity (Human alphaherpesvirus 2)	EC50 [3] [µg/mL]	Activity (Human betaherpesvirus 5 [4])	Activity (Vaccinia virus)	Activity (Human betaherpesvirus 5 [5])	Activity (Punta Toro virus)	Activity (Coxsackievirus B4)	Activity (Sindbis virus)	Selectivity index (MDBK441 [6])	Activity (Human alphaherpesvirus 1)	Activity [7]	Activity [8]	Activity [9]	CC50 (MDBK441 [10]) [µg/mL]	also measured
COc1cc(O)c2c(=O)c3cc([N+](=O)[O-])c(Cl)cc3n(C)c2c1	inactive	inactive	inactive	inactive	> 83	inactive	inactive	inactive	inactive	inactive	inactive	1	inactive	inactive	inactive	inactive	83 (≈ 248 µM)	
COc1cc(OC)c2c(=O)c3cc(N)c(N4CCN(c5ccccn5)CC4)cc3n(C)c2c1	inactive	inactive	inactive	inactive	> 100	inactive	inactive	inactive	inactive	inactive	inactive	1	inactive	inactive	inactive	inactive	> 100	
Cn1c2cc(Cl)c(N)cc2c(=O)c2c(O)cc(O)cc21	inactive	inactive	inactive	inactive		inactive	inactive	inactive	inactive	inactive	inactive	13	inactive	inactive	inactive	inactive	5 (≈ 17.2 µM)	
COc1cc(O)c2c(=O)c3cc(N)c(N4CCN(c5ccccn5)CC4)cc3n(C)c2c1	inactive	inactive	inactive	inactive		inactive	inactive	inactive	inactive	inactive	inactive	>25	inactive	inactive	inactive	inactive	> 100	
COc1cc(OC)c2c(=O)c3cc([N+](=O)[O-])c(N4CCN(c5ccccn5)CC4)cc3n(C)c2c1	inactive	inactive	inactive	inactive	18 (≈ 37.9 µM)	inactive	inactive	inactive	inactive	inactive	inactive	>6	inactive	inactive	inactive	inactive	> 100	
COc1cc(O)c2c(=O)c3cc(N)c(Cl)cc3n(C)c2c1	inactive	inactive	inactive	inactive		inactive	inactive	inactive	inactive	inactive	inactive	>47	inactive	inactive	inactive	inactive	> 33	
COc1cc(O)c2c(=O)c3cc([N+](=O)[O-])c(N4CCN(c5ccccn5)CC4)cc3n(C)c2c1	inactive	inactive	inactive	inactive	> 100	inactive	inactive	inactive	inactive	inactive	inactive	1	inactive	inactive	inactive	inactive	> 100	
COc1cc(OC)c2c(=O)c3cc(N)c(Cl)cc3n(C)c2c1	inactive	inactive	inactive	inactive	> 100	inactive	inactive	inactive	inactive	inactive	inactive	1	inactive	inactive	inactive	inactive	> 100	
COc1cc(OC)c2c(=O)c3cc([N+](=O)[O-])c(Cl)cc3n(C)c2c1	inactive	inactive	inactive	inactive	> 100	inactive	inactive	inactive	inactive	inactive	inactive	1	inactive	inactive	inactive	inactive	> 100	
Cn1c2cc(N3CCN(c4ccccn4)CC3)c(N)cc2c(=O)c2c(O)cc(O)cc21	inactive	inactive	inactive	inactive		inactive	inactive	inactive	inactive	inactive	inactive	>200	inactive	inactive	inactive	inactive	> 100	CC50 (Huh-5-2): 21 µg/mL (≈ 50.3 µM); Selectivity index (MDBK441 [11]): >45; EC50 (MDBK441 [12]): 2.3 µg/mL (≈ 5.51 µM); EC50 [13]: 2.24 µg/mL (≈ 5.37 µM); EC50 (MDBK441 [14]): 2.01 µg/mL (≈ 4.81 µM)
CCCN(CCC)CCSc1n[nH]c2c3ccccc3nc-2n1					0.009 (≈ 0.0273 µM)							>111					> 1	Selectivity index (MDBK441 [11]): 1; EC50 [13]: > 1 µg/mL
C[C@@]1(O)[C@H](O)[C@@H](CO)O[C@H]1n1cnc2c(N)ncnc21					0.22 (≈ 0.782 µM)							>63					> 14	Selectivity index (MDBK441 [11]): >38; EC50 [13]: 0.37 µg/mL (≈ 1.32 µM)
